Assay results reported in ChEMBL document CHEMBL5674869, “The Histone Methyltransferase Inhibitor A-366 Uncovers a Role for G9a/GLP in the Epigenetics of Leukemia” (PLoS One, 2015).
Activity calls are given as the source filed them. The rule behind the calls is not given here.

Experiments:
HT-1080 [1] = assay: Antiproliferative activity against human HT-1080 cells after 2 days by Cell-Titer-Glo assay; format: functional, cell-based; conditions: HT-1080, 48 h
Procedure, shortened: (§1)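 ATCC tumor lines were grown in their recommended media with 10% FBS and STR-authenticated. Cells were exposed to compound for the stated number of days. Viable cells were read by CellTiter-Glo endpoint. Inhibition was the ratio of treated to untreated wells, with cell-free wells set as 100% inhibition. The EC50 was taken from the dose response.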

[2] = molecular target: T1, Histone-lysine N-methyltransferase EHMT2 (Homo sapiens) (UniProt Q96KQ7); assay: Inhibition of G9a in human PC-3 cells assessed as effect on H3k4me3 levels at 0.3 to 3 uM after 72 hrs by Western blot analysis; format: cell-based; conditions: dose 0.3-3 µM
T1 sequence (whole entry): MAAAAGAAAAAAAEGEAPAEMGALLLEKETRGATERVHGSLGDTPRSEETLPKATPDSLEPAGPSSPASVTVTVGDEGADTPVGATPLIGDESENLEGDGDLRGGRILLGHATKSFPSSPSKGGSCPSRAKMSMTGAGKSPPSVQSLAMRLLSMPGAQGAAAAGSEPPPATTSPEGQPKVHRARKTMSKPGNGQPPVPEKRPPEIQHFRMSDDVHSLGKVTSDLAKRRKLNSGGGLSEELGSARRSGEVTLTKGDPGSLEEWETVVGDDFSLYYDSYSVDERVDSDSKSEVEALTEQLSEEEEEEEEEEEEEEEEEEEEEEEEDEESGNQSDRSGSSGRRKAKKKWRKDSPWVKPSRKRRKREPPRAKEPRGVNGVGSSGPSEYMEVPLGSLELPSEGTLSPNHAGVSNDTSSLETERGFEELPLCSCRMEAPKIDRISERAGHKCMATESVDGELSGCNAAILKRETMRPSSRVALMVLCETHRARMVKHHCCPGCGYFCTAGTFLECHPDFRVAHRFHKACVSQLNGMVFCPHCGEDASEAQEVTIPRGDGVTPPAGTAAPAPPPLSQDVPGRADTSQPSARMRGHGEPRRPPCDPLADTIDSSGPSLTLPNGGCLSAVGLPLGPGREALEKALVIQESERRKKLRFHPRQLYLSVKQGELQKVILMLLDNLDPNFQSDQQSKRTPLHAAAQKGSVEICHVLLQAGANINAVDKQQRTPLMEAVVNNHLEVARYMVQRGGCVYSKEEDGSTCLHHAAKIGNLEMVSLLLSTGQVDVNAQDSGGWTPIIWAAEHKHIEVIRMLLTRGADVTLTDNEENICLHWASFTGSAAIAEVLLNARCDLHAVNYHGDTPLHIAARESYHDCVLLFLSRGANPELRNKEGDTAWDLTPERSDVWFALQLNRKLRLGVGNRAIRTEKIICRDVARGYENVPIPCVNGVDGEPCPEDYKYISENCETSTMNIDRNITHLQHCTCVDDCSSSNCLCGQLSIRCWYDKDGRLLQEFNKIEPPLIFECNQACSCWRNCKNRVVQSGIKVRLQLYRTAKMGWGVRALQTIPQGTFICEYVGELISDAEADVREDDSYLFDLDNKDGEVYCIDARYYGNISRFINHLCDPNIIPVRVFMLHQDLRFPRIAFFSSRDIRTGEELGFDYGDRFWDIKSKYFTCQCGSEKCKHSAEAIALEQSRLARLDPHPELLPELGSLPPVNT
Procedure, shortened: (§2)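 PC-3 prostate cells incubated with DMSO, 0.3 or 3 μM compound for 72 h. Lysates probed by western blot with antibodies to H3K9me2, H3K4me2, H3K4me3, H3K9me3, H4K20me1, H4K20me3, H3K36me2 and H3K27me3.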

[3] = molecular target: T1, Histone-lysine N-methyltransferase EHMT2 (Homo sapiens); assay: Inhibition of G9a in human PC-3 cells assessed as effect on H4k20me1 levels at 0.3 to 3 uM after 72 hrs by Western blot analysis; format: cell-based; conditions: dose 0.3-3 µM; procedure, shortened: as §2
HT-1080 [4] = assay: Antiproliferative activity against human HT-1080 cells upto 10 uM after 2 days by Cell-Titer-Glo assay; format: functional, cell-based; conditions: time 2.0 day; procedure, shortened: as §1
[5] = Cytotoxicity against human PBMC cells assessed as effect on cell viability after 48 hrs by Cell-titerGlo assay; format: toxicity, cell-based
Procedure, shortened: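 PBMCs from two human donors were pooled and grown in AIM-V medium. Cells were treated with compound for 48 h. Viability was read by CellTiter-Glo endpoint.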

MV4-11 [6] = assay: Antiproliferative activity against human MV4-11 cells after 14 days by Cell-titer Glo assay; format: functional, cell-based; conditions: time 14.0 day
Procedure, shortened: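 Leukemia cells (MV4;11 or HL-60) in medium with 10% FBS were treated with a dose range of compound for 14 days. Proliferation was read by CellTiter-Glo endpoint, with inhibition set against untreated controls and cell-free wells as 100% inhibition. Viability was also measured in parallel by trypan blue exclusion.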

MV4-11 [7] = assay: Inhibition of cell viability in human MV4-11 cells after 14 days by trypan blue exclusion assay; format: functional, cell-based; conditions: time 14.0 day
Procedure, shortened: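 MV4;11 cells treated 14 days with compound over a concentration range. Viability scored by trypan blue exclusion; parallel proliferation read by CellTiter-Glo.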

MV4-11 [8] = assay: Induction of cell cycle arrest in human MV4-11 cells assessed as increase in subG0/G1 cells after 14 days by propidium iodide staining based flow cytometry; format: functional; conditions: time 14.0 day
Procedure, shortened: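 MV4;11 cells treated 14 days with compound over a concentration range. They were then washed in cold PBS and stained 20 min with 50 μg/ml propidium iodide, 0.1 mg/ml RNase A, 0.1% BSA and 0.1% Triton X-100. Cell-cycle DNA content, including sub-G1/G0 fraction, measured by flow cytometry on BD LSR-II.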

MV4-11 [9] = assay: Antitumor activity against human MV4-11 cells xenografted in SCID/beige mouse assessed as tumor growth inhibition at 30 mg/kg/day via osmotic-mini pump for 14 days; format: functional; conditions: MV4-11, 336 h, time 14 day
Procedure, shortened: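 MV4;11 cells mixed with 50% Matrigel, 5 x 10^6 cells injected subcutaneously in flank of 6–8 week old female SCID-beige mice. At ~200 mm3, mice allocated by tumor volume (n = 10/group). Dosed by osmotic mini-pump in 98% PEG-400/2% Tween-80 for 14 days. Calipers read 2 times weekly, V = (L x W2)/2. %TGI computed from control versus treated mean tumor volumes.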

[10] = Drug level in SCID/beige mouse plasma xenografted with human MV4-11 cells at 30 mg/kg/day via osmotic-mini pump; format: ADME, organism-based; conditions: in vivo
Procedure, shortened: (§3)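 Tumor-bearing SCID-beige female mice (6–8 wk) with subcutaneous flank MV4;11 xenografts (5 x 10^6 cells in 50% Matrigel, grown to ~200 mm3). Compound given by osmotic mini-pump at 30 mg/kg/day in 98% PEG-400/2% Tween-80. Separate PK/PD arm sacrificed after 2, 7 and 14 days of treatment; plasma and tissues collected and analyzed for drug levels.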

[11] = Drug level in SCID/beige mouse muscle xenografted with human MV4-11 cells at 30 mg/kg/day via osmotic-mini pump; format: ADME, organism-based, Muscle tissue; conditions: in vivo; procedure, shortened: as §3
[12] = Drug level in SCID/beige mouse brain xenografted with human MV4-11 cells at 30 mg/kg/day via osmotic-mini pump; format: ADME, organism-based; conditions: in vivo; procedure, shortened: as §3
HL-60 (human) = assay: Induction of cell cycle arrest in human HL-60 cells assessed as increase in G1 phase cells after 4 days by propidium iodide staining based flow cytometry; conditions: time 4.0 day

SMILES | EC50 (HT-1080 [1]) [nM] | inhibition [2] | inhibition [3] | Activity (HT-1080 [4]) | Activity [5] | Activity (MV4-11 [6]) | inhibition (MV4-11 [7]) | Activity (MV4-11 [8]) | inhibition in vivo at 30 mg/kg/day (MV4-11 [9]) [%] | Drug uptake [10] | Drug uptake [11] | Drug uptake [12] | Activity (HL-60 (human))
COc1cc2c(NC3CCN(C(C)C)CC3)nc(C3CCCCC3)nc2cc1OCCCN1CCCC1 | 1400 |  |  |  |  |  |  |  |  |  |  |  | 
COc1cc2c(cc1OCCCN1CCCC1)N=C(N)C21CCC1 |  | inactive | inactive | inactive | Non-Toxic | Active | Active | Active | 45 | Active | Active | Active | Active
